Screening results from PubChem BioAssay.
Hits are enriched below; roughly 3.4% of the tested compounds scored in any of these assays.
TAAR1 ag: human TAAR1 agonists, primary screen, Fluo-8 calcium fluorescence, CHO RD-HGA16 cells; Trace amine-associated receptor 1 (Homo sapiens), Q96RJ0; vehicle wells 0%, saturating PEA agonist 100%; activation, % at 3 µM; 360,000 tested, 0.99% active;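 active = activation above the mean activation of all test compounds in the run plus 3 SD, cut at about 38% in these data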
Target sequence (Q96RJ0 whole entry, looked up): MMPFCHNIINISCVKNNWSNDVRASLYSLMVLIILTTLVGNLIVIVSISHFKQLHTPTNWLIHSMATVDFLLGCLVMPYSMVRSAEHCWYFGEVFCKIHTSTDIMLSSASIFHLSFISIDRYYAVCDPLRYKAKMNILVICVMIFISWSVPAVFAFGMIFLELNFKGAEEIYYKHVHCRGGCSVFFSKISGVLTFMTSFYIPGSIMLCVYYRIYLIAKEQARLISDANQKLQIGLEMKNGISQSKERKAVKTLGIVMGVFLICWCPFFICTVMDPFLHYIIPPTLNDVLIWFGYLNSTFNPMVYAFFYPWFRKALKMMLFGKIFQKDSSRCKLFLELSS
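Test system: RD-HGA16 (CHO) cells co-expressing Gα16 and hTAAR1 | Doses: Single dose, 3 µM | Schedule: 17-24 h seeding, 75 min 37 °C dye, 30 min RT | Evaluation: % activation from peak over basal fluorescence ratio, DMSO-to-PEA scaled | Technique: Kinetic Fluo-8 calcium fluorescence | Benchmarks: Low control DMSO, high control PEA (EC100)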
TAAR1 antag: human TAAR1 antagonists, primary screen, Fluo-8 calcium fluorescence, CHO RD-HGA16 cells | Trace amine-associated receptor 1 (Homo sapiens), Q96RJ0 | antagonist | inhibition, % at 3 µM | 360,000 tested, 1.5% active;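 active = inhibition above a per-plate cutoff, the mean inhibition of test compounds on that plate plus 3 SD, cut at about 49% in these data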;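 also: 0% = DMSO plus EC80 beta-PEA response and 100% = DMSO alone without agonist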
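Test system – hTAAR1-expressing CHO RD-HGA16 cells, Gα16-coupled · Reagent – β-PEA at EC80 concentration, post-compound challenge · Compound dosing – 3 µM, single point · Timing – 140 s kinetic read after compound, 140 s after agonist · Detection – Fluo-8 intracellular calcium dye fluorescence, real-time kinetic reads · Control set – DMSO and EC80 PEA controls · Repeats – n of 1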
M1 antag: human M1 muscarinic receptor antagonists, primary screen, CHO-K1 cells, Fluo-8 calcium fluorescence, 1536-well | Muscarinic acetylcholine receptor M1 (Homo sapiens), P11229 | CHO-K1 hM1, ACh EC80 antagonist | inhibition, % at 3 µM | 360,000 tested, 1.3% active | AID 588852, 2011;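 active = percent inhibition above its own plate's cutoff, namely the mean of that plate's compound wells plus 3 SD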;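 also: peak over basal fluorescence ratio during 140 s after agonist addition; 0% = ACh EC80 plus DMSO and 100% = DMSO alone without agonist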
M1 ag: human M1 muscarinic receptor agonists, primary screen, Fluo-8 calcium fluorescence, CHO-K1 cells, HTS | Muscarinic acetylcholine receptor M1 (Homo sapiens), P11229 | CHO-K1 hM1, agonist mode; 0% DMSO, 100% acetylcholine EC100 | activation, % at 3 µM | 360,000 tested, 0.33% active;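 active = activation above the run's mean compound activation plus 3 SD, cut at about 16% in these data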;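 also: peak over basal fluorescence ratio within a 140 s kinetic read after compound addition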
CHRM1 PAM: human M1 muscarinic receptor positive allosteric modulators, primary screen, CHO-K1 cells, Fluo-8 calcium fluorescence, 1536-well; CHO-K1 hM1, ACh EC20; 0% = ACh EC20, 100% = maximal ACh; AID 588819, 2011; 360,000 tested, 0.088% active; activation, % at 3 µM; in the data active = activation above about 19%, passing the limit was not always enough
* hit, by the source's call.

Screening Oc1ccc2ccccc2c1CN1CCN(C/C=C/c2ccccc2)CC1 returned TAAR1 ag 4.0, TAAR1 antag -7.1, M1 antag 76.5*, M1 ag -7.1 and CHRM1 PAM -29.6.
Nc1[nH]c(C(=O)c2ccccc2)c(-c2ccc(Cl)cc2F)c1C(=O)NCCc1c[nH]c2ccccc12 was read as TAAR1 ag 2.8 and TAAR1 antag 9.6.
For COC(=O)C1=C(C)N(C)C(=NCc2ccc(C(F)(F)F)cc2)NC1c1ccc(Cl)cc1 (stereo unspecified) the results were TAAR1 ag 24.2 and TAAR1 antag 43.4.
`O=C1OCCN1C(=O)[C@H]1[C@H](c2ccc(Cl)cc2)C(c2ccc(F)cc2)=NN1c1ccccc1` gave TAAR1 ag 0.4, TAAR1 antag -9.6, M1 antag 14.6, M1 ag -2.9 and CHRM1 PAM -9.9.
Screening O=C(Nc1cccc(Br)c1)Oc1cccc2cccnc12 returned TAAR1 ag 9.1, TAAR1 antag 4.7, M1 antag 43.5*, M1 ag 0.3 and CHRM1 PAM -23.1.
For O=C(CCl)NC(Cc1ccccc1)C(=O)OCC(=O)c1ccc(-c2ccccc2)cc1 (stereo unspecified) the results were TAAR1 ag 5.0, TAAR1 antag 60.5*, M1 antag 29.1, M1 ag -5.3 and CHRM1 PAM -22.0.
For CC1(Cc2cccc(C#N)c2)C(=O)Nc2c(Cl)cccc21 (stereo unspecified) the results were TAAR1 ag 1.0, TAAR1 antag -10.5, M1 antag -15.0, M1 ag -1.7 and CHRM1 PAM 10.7.
CC(NC(=O)C12CC3CC(CC(C3)C1)C2)C(=O)NN=Cc1ccc([N+](=O)[O-])o1 (stereo unspecified) was read as TAAR1 ag 4.8, TAAR1 antag 14.2, M1 antag 102.0*, M1 ag -8.8 and CHRM1 PAM 8.8.
For O=C(N/C(=C/c1ccco1)C(=O)N1CCCCCC1)c1ccccc1 the results were TAAR1 ag -5.0, TAAR1 antag 7.2, M1 antag -10.5, M1 ag -2.0 and CHRM1 PAM 12.1.
COc1cccc(/C=C2/Sc3ccc(C(=O)NC4CC4)cc3NC2=O)c1 was read as TAAR1 ag 1.4 and TAAR1 antag -3.2.
For O=C(CSc1nnnn1C1CC2CCC1C2)Nc1ccnc2ccccc12 (stereo unspecified) the results were TAAR1 ag 25.2, TAAR1 antag 52.2*, M1 antag 32.3*, M1 ag 6.4 and CHRM1 PAM -15.8.
Screening COc1ccc(CNC[C@@H](CCCCN(C)Cc2ccc(OC)cc2)N2C[C@H](c3ccccc3)N(CCc3ccc(Cl)c(Cl)c3)C(=O)C2=O)cc1 returned M1 antag 7.4, M1 ag 21.3* and CHRM1 PAM -5.4.
For CCOc1ccc(NC(=S)NC(=O)/C=C/c2ccc(Br)cc2)c([N+](=O)[O-])c1 the results were TAAR1 ag 1.4, TAAR1 antag -9.6, M1 antag 37.5*, M1 ag -3.1 and CHRM1 PAM -5.5.
`CCCCOCCCNC(=O)C[C@@H]1C[C@@]2(C(=O)OCC)CCCC=C2N(Cc2ccc(Cl)cc2Cl)C1=O` gave TAAR1 ag -0.9 and TAAR1 antag -9.4.
Screening NS(=O)(=O)c1ccc(CCNC(=O)COC(=O)CC(c2ccccc2)c2ccccc2)cc1 returned TAAR1 ag 9.8, TAAR1 antag 7.2, M1 antag -2.7, M1 ag -3.4 and CHRM1 PAM -3.3.
O=C1C(Cc2ccccc2)Nc2ncnc(N3CCc4ccccc4C3)c2N1Cc1ccc(Cl)cc1 (stereo unspecified) was read as M1 antag 2.7, M1 ag -6.6 and CHRM1 PAM 6.4.
CN(CC(=O)Nc1cccc(F)c1)C(=O)Cn1c(=O)cnc2ccccc21 was read as TAAR1 ag 3.0, TAAR1 antag -30.9, M1 antag 3.0, M1 ag -2.0 and CHRM1 PAM 5.8.
`OC[C@@H]1CN(Cc2cccc3ccccc23)C[C@H](n2cnc3c(NCc4ccco4)ncnc32)O1` gave TAAR1 ag 20.2, TAAR1 antag 65.5*, M1 antag 23.9, M1 ag 6.1 and CHRM1 PAM -11.9.
`COc1ccc(Nc2sc(C(=O)c3ccc(Cl)cc3)c(N)c2C(=O)Nc2ccccc2OC)cc1` gave TAAR1 ag 106.6*, TAAR1 antag 72.6*, M1 antag 44.0*, M1 ag 38.6* and CHRM1 PAM -5.4.
`CC(C)N(C(=O)CSc1nc2ccccc2n1Cc1ccc(F)cc1)C(C)C` gave TAAR1 ag 2.8, TAAR1 antag -2.0, M1 antag 32.3*, M1 ag -3.2 and CHRM1 PAM -18.1.
`CCCC(=O)N1CCC1(C)C(=O)Nc1cccc(OC(C)C)c1` (stereo unspecified) gave TAAR1 ag 2.8, TAAR1 antag -18.2, M1 antag -13.2, M1 ag -2.0 and CHRM1 PAM 6.6.
For O=C(CNC(=O)c1ccco1)N=Nc1c(O)n(CCc2ccccc2)c2ccccc12 the results were TAAR1 ag -0.3, TAAR1 antag -13.9, M1 antag -8.8, M1 ag -5.7 and CHRM1 PAM 2.7.
CCC(C)NCCOCCOc1ccc(Cl)cc1Br (stereo unspecified) was read as TAAR1 ag 3.1, TAAR1 antag 6.0, M1 antag 42.1*, M1 ag -7.5 and CHRM1 PAM -22.3.
Screening CCN(CC)CCNC(=O)C12CC3CC(C)(CC(C)(C3)C1)C2 returned TAAR1 ag 15.2, TAAR1 antag -12.2, M1 antag 39.8*, M1 ag -12.1 and CHRM1 PAM -24.7.
Screening CC1(C)OC(C)(C)C(=N/O)/C1=N\N returned TAAR1 ag 2.8 and TAAR1 antag -20.1.
Screening CCOC(=O)C1CCCN(C(=O)Cn2sc3nc(C)cc(C)c3c2=O)C1 (stereo unspecified) returned M1 antag -11.1, M1 ag 22.1* and CHRM1 PAM 4.6.
Screening CN1CCC(=C2c3ccccc3C(O)c3ccccc32)CC1 (stereo unspecified) returned TAAR1 ag 3.3, TAAR1 antag 4.3, M1 antag 99.8*, M1 ag -11.0 and CHRM1 PAM -34.9.
For COc1cc(C2(c3ccc(O)c(OC)c3)C(=O)Nc3c(C)cc(Br)cc32)ccc1O the results were TAAR1 ag 31.0, TAAR1 antag 51.2*, M1 antag 1.2, M1 ag -1.3 and CHRM1 PAM 4.1.
